Assay results from ChEMBL document CHEMBL4049439, “Synthesis and Characterization of Tetrahydropyran-Based Bacterial Topoisomerase Inhibitors with Antibacterial Activity against Gram-Negative Bacteria” (J Med Chem, 2017).
≈ marks a conversion by molar mass, not a printed value.

Experiments:
Rattus norvegicus [1] = experiment: Dose normalized AUC in Wistar rat at 10 mg/kg, iv by LC-MS/MS analysis; type: ADME, organism-based; details: in vivo
Method in brief: (§1)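 Rats dosed iv at 10 mg/kg or 1 mg/kg. Dose-normalized AUC (μg·h/(mL·dose)) and its unbound counterpart derived via fraction unbound. Clearance, unbound clearance, Vdss and half-life also derived.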

[2] = Inhibition of wild-type Pseudomonas aeruginosa DNA gyrase supercoiling activity using relaxed pBR322 DNA as substrate by ethidium bromide based agarose gel electrophoresis
Cavia porcellus [3] = experiment: (§2) Cardiotoxicity in Dunkin-Hartley guinea pig assessed as free plasma concentration causing effect on PR interval administered as iv at 3 mg/kg for first 20 mins of infusion followed by 10 mg/kg for second 20 mins of infusion followed by 30 mg/kg for third 20 mins of infusion by LC-MS/MS analysis; type: toxicity, organism-based; details: in vivo
Method in brief: (§3)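 Anesthetized guinea pigs received 3, 10 and 30 mg/kg iv over three consecutive 20 min periods. MAP, HR and ECG intervals (PR, QRS, RR, QT) recorded continuously. Blood drawn at the end of each period for drug levels. Value is the lowest plasma concentration differing from vehicle-treated animals. Free level uses unbound fraction from rapid equilibrium dialysis of guinea pig plasma.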

Cavia porcellus [4] = experiment: as §2, with “mean arterial pressure” for “PR interval”; type: toxicity, organism-based; details: in vivo; method in brief: as §3
[5] = Clearance in Wistar rat at 10 mg/kg, iv by LC-MS/MS analysis; type: ADME, organism-based; details: in vivo; method in brief: as §1
hERG (KCNH2) [6] = target: T1, hERG (KCNH2) (Homo sapiens, UniProt Q12809); experiment: Inhibition of human ERG assessed as reduction of K+ current at 30 uM
Method in brief: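 hERG K+ channel current reduction measured at 30 μM compound concentration.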

Canis familiaris = experiment: Dose normalized AUC in dog at 1 mg/kg, iv by LC-MS/MS analysis; type: ADME, organism-based, Canis lupus familiaris; details: in vivo
[7] = Inhibition of wild-type Pseudomonas aeruginosa DNA topoisomerase-4 mediated supercoiled pBR322 DNA relaxation by ethidium bromide based agarose gel electrophoresis
Rattus norvegicus [8] = experiment: Unbound clearance in Wistar rat at 10 mg/kg, iv by LC-MS/MS analysis; type: ADME, organism-based; details: in vivo
Method in brief: (§4)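 Rats received a single intravenous dose of 10 or 1 mg/kg depending on the compound. Clearance, unbound clearance, Vdss, terminal half-life and dose-normalized AUC were derived from plasma exposure, with unbound fraction (fu) reported for this species.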

Citrobacter freundii = experiment: Antibacterial activity against Citrobacter freundii by CLSI broth microdilution method; type: functional
Enterococcus faecium = experiment: Antibacterial activity against multi-drug resistant Enterococcus faecium by CLSI broth microdilution method; type: functional
Streptococcus pyogenes = experiment: Antibacterial activity against Streptococcus pyogenes by CLSI broth microdilution method; type: functional
[9] = Inhibition of wild-type Escherichia coli DNA topoisomerase-4 mediated supercoiled pBR322 DNA relaxation by ethidium bromide based agarose gel electrophoresis
Acinetobacter baumannii = experiment: Antibacterial activity against multi-drug resistant Acinetobacter baumannii by CLSI broth microdilution method; type: functional
Streptococcus pneumoniae = experiment: Antibacterial activity against Streptococcus pneumoniae by CLSI broth microdilution method; type: functional
[10] = Terminal half-life in Wistar rat at 10 mg/kg, iv by LC-MS/MS analysis; type: ADME, organism-based; details: in vivo, read-out: beta t1/2 (converted); method in brief: as §1
[11] = Fraction unbound in Wistar rat plasma at 10 mg/kg, iv by rapid equilibrium dialysis; type: ADME, organism-based; method in brief: as §1
hERG (KCNH2) [12] = target: T1, hERG (KCNH2); experiment: (§5) Inhibition of human ERG assessed as reduction of K+ current; details: human
[13] = target: Voltage-gated inwardly rectifying potassium channel KCNH2 (Homo sapiens, UniProt Q12809); experiment: as §5
[14] = Inhibition of wild-type Acinetobacter baumannii DNA topoisomerase-4 mediated supercoiled pBR322 DNA relaxation by ethidium bromide based agarose gel electrophoresis
Pseudomonas aeruginosa [15] = experiment: Antibacterial activity against Pseudomonas aeruginosa ATCC 27853 by CLSI broth microdilution method; type: functional
Staphylococcus aureus [16] = experiment: Antibacterial activity against Staphylococcus aureus ATCC 29213 by CLSI broth microdilution method; type: functional
Enterobacter cloacae = experiment: Antibacterial activity against fluoroquinolone/carbapenem-resistant Enterobacter cloacae by CLSI broth microdilution method; type: functional
[17] = Cardiotoxicity against human induced pluripotent stem cell-derived cardiomyocytes assessed as free drug concentration causing inhibition of spontaneous rhythm after 5 to 60 mins by Fluo-4 dye based fluorescence assay; type: toxicity; details: cardiac muscle cell
Method in brief: (§6)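 Spontaneous beating rhythm of human iPSC-derived cardiomyocytes monitored. Reported value is the lowest active concentration, free or total. Free/total conversion corrected for 20% serum in the test solution.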

[18] = Cardiotoxicity against human induced pluripotent stem cell-derived cardiomyocytes assessed as total drug concentration causing effect on spontaneous rhythm after 5 to 60 mins by Fluo-4 dye based fluorescence assay; type: toxicity; details: cardiac muscle cell; method in brief: as §6
Escherichia coli [19] = experiment: Antibacterial activity against wild-type Escherichia coli ATCC 25922 by CLSI broth microdilution method; type: functional
[20] = Lipophilicity, log D of the compound at pH 7.4; type: physicochemical; details: buffer
Pseudomonas aeruginosa [21] = experiment: Antibacterial activity against fluoroquinolone/carbapenem-resistant Pseudomonas aeruginosa by CLSI broth microdilution method; type: functional
Escherichia coli [22] = experiment: Antibacterial activity against Escherichia coli by CLSI broth microdilution method; type: functional
Cavia porcellus [23] = experiment: Cardiotoxicity in Dunkin-Hartley guinea pig assessed as free plasma concentration causing effect on QT interval administered as iv at 3 mg/kg for first 20 mins of infusion followed by 10 mg/kg for second 20 mins of infusion followed by 30 mg/kg for third 20 mins of infusion by LC-MS/MS analysis; type: toxicity, organism-based; details: in vivo; method in brief: as §3
[24] = Volume of distribution at steady state in dog at 1 mg/kg, iv by LC-MS/MS analysis; type: ADME, organism-based, Canis lupus familiaris; details: in vivo, read-out: Vdss
Method in brief: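 Dogs received a single intravenous dose of 1 mg/kg. Clearance, Vdss, terminal half-life and dose-normalized AUC were calculated from plasma concentration data.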

Staphylococcus aureus [25] = experiment: Antibacterial activity against Staphylococcus aureus by CLSI broth microdilution method; type: functional
[26] = Inhibition of wild-type Escherichia coli DNA gyrase supercoiling activity using relaxed pBR322 DNA as substrate by ethidium bromide based agarose gel electrophoresis
[27] = Volume of distribution at steady state in Wistar rat at 10 mg/kg, iv by LC-MS/MS analysis; type: ADME, organism-based; details: in vivo, read-out: Vdss; method in brief: as §4
[28] = Half-life in dog at 1 mg/kg, iv by LC-MS/MS analysis; type: ADME, organism-based, Canis lupus familiaris; details: in vivo
Method in brief: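 Dogs given 1 mg/kg iv. Clearance (mL/min/kg) and half-life (h) derived from plasma profiles.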

Streptococcus agalactiae = experiment: Antibacterial activity against Streptococcus agalactiae by CLSI broth microdilution method; type: functional
Cavia porcellus [29] = experiment: Cardiotoxicity in Dunkin-Hartley guinea pig assessed as free plasma concentration causing effect on heart rate administered as iv at 3 mg/kg for first 20 mins of infusion followed by 10 mg/kg for second 20 mins of infusion followed by 30 mg/kg for third 20 mins of infusion by LC-MS/MS analysis; type: toxicity, organism-based; details: in vivo; method in brief: as §3
Serratia marcescens = experiment: Antibacterial activity against Serratia marcescens by CLSI broth microdilution method; type: functional

T1 sequence (Q12809 whole entry): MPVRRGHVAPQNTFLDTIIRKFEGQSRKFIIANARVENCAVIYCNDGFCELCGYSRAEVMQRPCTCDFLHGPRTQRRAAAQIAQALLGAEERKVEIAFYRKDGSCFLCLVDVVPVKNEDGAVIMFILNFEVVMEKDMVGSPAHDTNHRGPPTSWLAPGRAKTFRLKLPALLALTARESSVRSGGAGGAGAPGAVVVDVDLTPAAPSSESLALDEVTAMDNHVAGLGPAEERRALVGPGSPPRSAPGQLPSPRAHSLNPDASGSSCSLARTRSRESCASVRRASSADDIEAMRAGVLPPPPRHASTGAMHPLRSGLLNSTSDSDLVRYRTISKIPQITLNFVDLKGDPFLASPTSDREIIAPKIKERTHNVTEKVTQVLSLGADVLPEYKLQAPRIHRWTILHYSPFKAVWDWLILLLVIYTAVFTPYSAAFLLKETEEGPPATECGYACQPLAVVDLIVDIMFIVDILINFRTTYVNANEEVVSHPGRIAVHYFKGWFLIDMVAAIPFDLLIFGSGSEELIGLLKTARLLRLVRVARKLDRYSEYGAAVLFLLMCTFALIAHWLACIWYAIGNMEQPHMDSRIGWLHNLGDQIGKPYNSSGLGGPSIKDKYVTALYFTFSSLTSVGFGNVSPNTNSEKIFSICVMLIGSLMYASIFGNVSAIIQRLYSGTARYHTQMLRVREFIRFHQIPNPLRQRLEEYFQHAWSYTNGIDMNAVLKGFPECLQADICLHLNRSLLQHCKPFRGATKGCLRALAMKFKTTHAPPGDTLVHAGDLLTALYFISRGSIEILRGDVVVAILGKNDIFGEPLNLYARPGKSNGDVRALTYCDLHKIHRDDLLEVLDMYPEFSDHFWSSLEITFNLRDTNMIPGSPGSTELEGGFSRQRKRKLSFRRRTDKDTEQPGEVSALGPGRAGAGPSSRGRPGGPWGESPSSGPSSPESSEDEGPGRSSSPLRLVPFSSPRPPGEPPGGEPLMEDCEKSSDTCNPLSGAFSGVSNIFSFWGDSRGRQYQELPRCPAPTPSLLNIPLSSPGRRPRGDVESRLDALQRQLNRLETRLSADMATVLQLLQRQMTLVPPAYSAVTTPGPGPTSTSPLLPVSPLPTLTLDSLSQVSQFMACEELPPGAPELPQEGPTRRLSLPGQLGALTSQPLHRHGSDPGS
Sequence of Voltage-gated inwardly rectifying potassium channel KCNH2 (Q12809 whole entry): as above

Row | Structure (SMILES) | AUC/dose (Rattus norvegicus [1]) | IC50 [2] | Cp(f) (Cavia porcellus [3]) | Cp(f) (Cavia porcellus [4]) | clearance [5] | inhibition at 30 µM (hERG (KCNH2) [6]) | AUC/dose (Canis familiaris) | IC50 [7] | CL free (Rattus norvegicus [8]) | MIC (Citrobacter freundii) | MIC (Enterococcus faecium) | MIC (Streptococcus pyogenes) | IC50 [9] | MIC (Acinetobacter baumannii) | MIC (Streptococcus pneumoniae) | half-life [10] | fraction unbound [11] | IC20 (hERG (KCNH2) [12]) | IC50 [13] | IC50 [14] | also measured
1 | COc1ccc2ccc(=O)n(C[C@H](N)[C@@H]3CC[C@@H](NCc4ccc5c(n4)NC(=O)CO5)CO3)c2n1 | 145 µg·h/mL | 125 nM | 2700 nM | 28000 nM | 110 mL/min/kg | 37% | 376 ng·h/mL | 30 nM | 144 mL/min/kg | 1 µg/mL (≈ 2.08 µM) | 1 to 16 µg/mL (≈ 2.08 to 33.3 µM) | ≤ 0.03 µg/mL | 30 nM | 1 to 16 µg/mL (≈ 2.08 to 33.3 µM) | 0.25 to 8 µg/mL (≈ 0.52 to 16.6 µM) | 9.1 h | 0.236 | 13000 nM | 52000 nM | 125 nM | MIC (Pseudomonas aeruginosa [15]): 1 µg/mL (≈ 2.08 µM); MIC (Staphylococcus aureus [16]): 0.25 µg/mL (≈ 0.52 µM); MIC (Enterobacter cloacae): 2 to 16 µg/mL (≈ 4.16 to 33.3 µM); Drug uptake(free) [17]: 0.27 to 0.81 µM; Drug uptake [18]: 0.31 to 0.93 µM; MIC (Escherichia coli [19]): 0.25 µg/mL (≈ 0.52 µM); logD [20]: 0.3; MIC (Pseudomonas aeruginosa [21]): 1 to 2 µg/mL (≈ 2.08 to 4.16 µM); MIC (Escherichia coli [22]): 0.5 to 2 µg/mL (≈ 1.04 to 4.16 µM); Cp(f) (Cavia porcellus [23]): 2700 nM; Vd [24]: 2.5 L/kg; MIC (Staphylococcus aureus [25]): 0.25 to 2 µg/mL (≈ 0.52 to 4.16 µM); IC50 [26]: 125 nM; Vd [27]: 21 L/kg; half-life [28]: 1.3 h; MIC (Streptococcus agalactiae): 4 µg/mL (≈ 8.32 µM); Cp(f) (Cavia porcellus [29]): 11000 nM; MIC (Serratia marcescens): 8 to 16 µg/mL (≈ 16.6 to 33.3 µM)
2 | COc1ccc2ncc(F)c(C[C@H](N)[C@@H]3CC[C@@H](NCc4ccc5c(n4)NC(=O)CO5)CO3)c2n1 | 194 µg·h/mL | 30 nM | 1800 nM | 1800 nM | 86 mL/min/kg | 86% | 34000 ng·h/mL | 30 nM | 573 mL/min/kg | 0.25 µg/mL (≈ 0.518 µM) | 0.063 to 0.5 µg/mL (≈ 0.131 to 1.04 µM) | ≤ 0.03 µg/mL | 30 nM | 0.125 to 4 µg/mL (≈ 0.259 to 8.29 µM) | 0.125 to 2 µg/mL (≈ 0.259 to 4.14 µM) | 8.8 h | 0.15 | 1200 nM | 5000 nM | 125 nM | MIC (Pseudomonas aeruginosa [15]): 1 µg/mL (≈ 2.07 µM); MIC (Staphylococcus aureus [16]): 0.03 µg/mL (≈ 0.0622 µM); MIC (Enterobacter cloacae): 0.25 to 4 µg/mL (≈ 0.518 to 8.29 µM); Drug uptake(free) [17]: 0.28 µM; Drug uptake [18]: 0.5 µM; MIC (Escherichia coli [19]): 0.125 µg/mL (≈ 0.259 µM); logD [20]: 0.9; MIC (Pseudomonas aeruginosa [21]): 1 to 2 µg/mL (≈ 2.07 to 4.14 µM); MIC (Escherichia coli [22]): 0.125 to 0.5 µg/mL (≈ 0.259 to 1.04 µM); Cp(f) (Cavia porcellus [23]): 530 nM; Vd [24]: 61 L/kg; MIC (Staphylococcus aureus [25]): 0.125 to 0.5 µg/mL (≈ 0.259 to 1.04 µM); IC50 [26]: 125 nM; Vd [27]: 25 L/kg; half-life [28]: 2.9 h; MIC (Streptococcus agalactiae): 2 µg/mL (≈ 4.14 µM); Cp(f) (Cavia porcellus [29]): 530 nM; MIC (Serratia marcescens): 1 to 8 µg/mL (≈ 2.07 to 16.6 µM)
